Series [1] relates to Aspergillus fumigatus. Put plainly: Antimicrobial activity against Aspergillus fumigatus clinical isolate after 18 to 24 hrs by micro-dilution method. It is filed as functional. In a few lines:
(§1)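 Broth micro-dilution MIC, fungi. Fresh broth cultures were made in normal saline. Compounds were serially diluted in microtiter plates across 8 concentrations, 100 down to 0.78. Standardized inoculum was 1–2 × 10^7 cfu/ml. Medium was Sabouraud dextrose pH 7.3 ± 0.2. Plates were incubated aerobically at 37 °C for 18–24 h. MIC is the lowest concentration with no visible growth or turbidity versus control. Fluconazole was the reference.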
For orientation: Dilution methods test growth across graded concentrations, often in twofold steps.

Series [2] deals with Aspergillus niger. The series is described as follows: Antimicrobial activity against Aspergillus niger clinical isolate after 18 to 24 hrs by micro-dilution method. Format: functional. In a few lines: as §1
Series [3] deals with Cryptococcus neoformans. Put plainly: Antifungal activity against Cryptococcus neoformans clinical isolate after 18 to 24 hrs by micro-dilution method. It is filed as functional. In a few lines: as §1
Series [4] deals with Pichia kudriavzevii. The series is described as follows: Antifungal activity against Candida krusei ATCC 6258 after 18 to 24 hrs by micro-dilution method. Format: functional. In short, it runs like this:
as §1

In series [5] the test system is Candida albicans. Put plainly: Antifungal activity against Candida albicans ATCC 90028 after 18 to 24 hrs by micro-dilution metho. Format: functional. In a few lines:
as §1

Series [6] relates to Candida albicans. Put plainly: Antifungal activity against Candida albicans clinical isolate after 18 to 24 hrs by micro-dilution method. It is filed as functional. In short, it runs like this:
as §1

The test system of series [7] is Candida tropicalis. The series is described as follows: Antifungal activity against Candida tropicalis ATCC 750 after 18 to 24 hrs by micro-dilution method. Format: functional. In a few lines:
as §1

For series [8], the system named is Shigella boydii. Put plainly: Antimicrobial activity against Shigella boydii clinical isolate after 18 to 24 hrs by micro-dilution method. It is filed as functional.
Series [9] in a line: Cytotoxicity against human RBC assessed as hemolytic activity at 100 uM after 1 hr by spectophotometry. Format: cell-based, Erythrocyte. The following applies: red blood cells (RBC), read-out: Activity. In short, it runs like this:
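Hemolysis, fresh human blood. RBCs were washed three times in PBS (spun 3000 rpm, 7 min, room temperature) and adjusted to 5×10^8 cells/ml. Cell suspension was added to buffer holding 100 μM compound in 1% v/v DMSO/PBS. Controls were 1% DMSO/PBS and sterile water. Samples were shaken at 37 °C for 1 h, spun at 1300 rpm for 5 min, and supernatant absorbance read at 540 nm.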

Series [10] relates to Pseudomonas aeruginosa. Put plainly: Antimicrobial activity against Pseudomonas aeruginosa ATCC 27893 after 18 to 24 hrs by micro-dilution method. It is filed as functional.
The test system of series [11] is Klebsiella pneumoniae. Put plainly: Antimicrobial activity against Klebsiella pneumoniae clinical isolate after 18 to 24 hrs by micro-dilution method. It is filed as functional.
Series [12] deals with Escherichia coli. The series is described as follows: Antimicrobial activity against Escherichia coli ATCC 35218 after 18 to 24 hrs by micro-dilution method. Format: functional.
The test system of series [13] is Salmonella typhi. Put plainly: Antimicrobial activity against Salmonella typhi MTCC 3216 after 18 to 24 hrs by micro-dilution method. It is filed as functional, Salmonella enterica subsp. enterica serovar Typhi. The note with it: Salmonella enterica. In short, it runs like this: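 Broth microdilution with twofold serial dilutions from 100 down to 0.78, eight concentrations. Fresh cultures were made up in normal saline, and 0.1 ml of standardized inoculum (1–2 × 10^7 cfu/ml) was added per well. Plates were incubated aerobically at 37 °C for 18–24 h on Mueller-Hinton agar/Luria broth. MIC was the lowest concentration with no visible turbidity compared with the control.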

The subject of series [14] is Enterococcus faecalis. The series is described as follows: Antimicrobial activity against Enterococcus faecalis clinical isolate after 18 to 24 hrs by micro-dilution method. Format: functional.
Series [15] has as its system Staphylococcus aureus. Put plainly: Antimicrobial activity against Staphylococcus aureus ATCC 25323 after 18 to 24 hrs by micro-dilution method. Format: functional.

Drawing on ChEMBL document CHEMBL2375318, “Design, synthesis and antimicrobial activity of novel benzothiazole analogs” (Eur J Med Chem, 2013), this text covers MIC and hemolysis for 8 molecules.

Molecules are shown by their SMILES. Values after ≈ are worked out from the molar mass of the structure shown.

Regarding `Fc1cccc(-n2cc(CN(Cc3cn(-c4cccc(F)c4)nn3)c3nc4ccccc4s3)nn2)c1`, the MIC in series [1], in series [2], in series [3], in series [4], in series [5] and in series [6] was more than 100 µg/mL in each case. The MIC in series [7], in series [8], in series [10], in series [11], in series [12] and in [13] was more than 100 µg/mL each time. Also, the MIC in series [14] and in series [15] was more than 100 µg/mL throughout. In [9], the hemolysis at 1 h, 100 µM came out at 29.8%.

With `Cc1cc(F)ccc1-n1cc(CN(Cc2cn(-c3ccc(F)cc3C)nn2)c2nc3ccccc3s2)nn1`, the MIC in [1], in series [2], in [3], in series [4], in [5] and in series [6] was more than 100 µg/mL in each case. The MIC (commonly the lowest concentration that inhibits growth of the organism) is more than 100 µg/mL in series [7]; more than 100 µg/mL in [8]; more than 100 µg/mL in series [10]; more than 100 µg/mL in [11]; 50 µg/mL (≈ 94.6 µM) in series [12]; more than 100 µg/mL in [13]. In addition, the MIC in [14] and in [15] was more than 100 µg/mL each time. Besides, in series [9], the hemolysis at 1 h, 100 µM was found to be 29.8%.

`COc1cc(-n2cc(CN(Cc3cn(-c4cc(OC)c(OC)c(OC)c4)nn3)c3nc4ccccc4s3)nn2)cc(OC)c1OC`: the MIC is more than 100 µg/mL in [1]; more than 100 µg/mL in series [2]; more than 100 µg/mL in [3]; 6.25 µg/mL (≈ 9.69 µM) in series [4]; more than 100 µg/mL in series [5]; more than 100 µg/mL in [6]. Moreover, the MIC in series [7], in [8], in series [10], in series [11], in [12] and in series [13] was more than 100 µg/mL in each case. In addition, the MIC in series [14] and in [15] was more than 100 µg/mL in each case. Further, the hemolysis at 1 h, 100 µM in series [9] worked out at 36.6%.

In the case of `CCc1ccc(-n2cc(CN(Cc3cn(-c4ccc(CC)cc4)nn3)c3nc4ccccc4s3)nn2)cc1`, the minimum inhibitory concentration (MIC) in series [1], in [2], in series [3], in [4], in series [5] and in series [6] was more than 100 µg/mL each time. Besides, the MIC in series [7] was more than 100 µg/mL; in series [8], more than 100 µg/mL; in series [10], more than 100 µg/mL; in series [11] it was more than 100 µg/mL; in series [12], 50 µg/mL (≈ 96 µM); in series [13] it was more than 100 µg/mL. The MIC in series [14] and in series [15] was more than 100 µg/mL throughout. Besides, the hemolysis at 1 h, 100 µM in series [9] came to 48.3%.

For the molecule `Clc1cccc(-n2cc(CN(Cc3cn(-c4cccc(Cl)c4Cl)nn3)c3nc4ccccc4s3)nn2)c1Cl`, the MIC in [1] is more than 100 µg/mL; in [2], more than 100 µg/mL; in [3] it was 3.12 µg/mL (≈ 5.18 µM); in series [4], more than 100 µg/mL; in series [5], more than 100 µg/mL; in series [6], 25 µg/mL (≈ 41.5 µM). The MIC in series [7] is more than 100 µg/mL; in series [8], more than 100 µg/mL; in series [10], more than 100 µg/mL; in series [11], more than 100 µg/mL; in [12] it was more than 100 µg/mL; in [13], 100 µg/mL (≈ 166 µM). For the same molecule, the MIC in series [14] is more than 100 µg/mL; in series [15] it was 50 µg/mL (≈ 83 µM). Moreover, the hemolysis at 1 h, 100 µM in series [9] amounted to 37.7%.

`Fc1ccc(-n2cc(CN(Cc3cn(-c4ccc(F)cc4Cl)nn3)c3nc4ccccc4s3)nn2)c(Cl)c1`: the MIC in [1] was determined as 6.25 µg/mL (≈ 11 µM); in series [2], 25 µg/mL (≈ 43.9 µM); in series [3], 1.56 µg/mL (≈ 2.74 µM); in [4], 6.25 µg/mL (≈ 11 µM); in series [5], 50 µg/mL (≈ 87.8 µM); in series [6] it was 6.25 µg/mL (≈ 11 µM). For the same molecule, the MIC in series [7] was determined as 6.25 µg/mL (≈ 11 µM); in series [8], 100 µg/mL (≈ 176 µM); in [10], 6.25 µg/mL (≈ 11 µM); in series [11], 100 µg/mL (≈ 176 µM); in series [12], 3.12 µg/mL (≈ 5.48 µM); in series [13], 6.25 µg/mL (≈ 11 µM). The MIC in series [14] was 6.25 µg/mL (≈ 11 µM); in [15], 50 µg/mL (≈ 87.8 µM). Also, the hemolysis at 1 h, 100 µM in series [9] stood at 12.3%.

In the case of `Brc1ccc(-n2cc(CN(Cc3cn(-c4ccc(Br)cc4)nn3)c3nc4ccccc4s3)nn2)cc1`, the MIC in series [1] was found to be 3.12 µg/mL (≈ 5.01 µM); in series [2] it was 3.12 µg/mL (≈ 5.01 µM); in [3], 1.56 µg/mL (≈ 2.51 µM); in [4], 6.25 µg/mL (≈ 10 µM); in [5], 6.25 µg/mL (≈ 10 µM); in [6], 12.5 µg/mL (≈ 20.1 µM). The MIC in series [7] is 6.25 µg/mL (≈ 10 µM); in [8], more than 100 µg/mL; in series [10], more than 100 µg/mL; in series [11], more than 100 µg/mL; in series [12], more than 100 µg/mL; in series [13] it was more than 100 µg/mL. Besides, the MIC in series [14] and in series [15] was more than 100 µg/mL in each case. Also, the hemolysis at 1 h, 100 µM in [9] came out at 12.4%.

Turning to `Cc1cc(C)cc(-n2cc(CN(Cc3cn(-c4cc(C)cc(C)c4)nn3)c3nc4ccccc4s3)nn2)c1`, the MIC is 12.5 µg/mL (≈ 24 µM) in series [1]; 12.5 µg/mL (≈ 24 µM) in series [2]; 3.12 µg/mL (≈ 5.99 µM) in series [3]; more than 100 µg/mL in series [4]; 3.12 µg/mL (≈ 5.99 µM) in series [5]; 12.5 µg/mL (≈ 24 µM) in [6]. In addition, the MIC in series [7] was 12.5 µg/mL (≈ 24 µM); in [8], 100 µg/mL (≈ 192 µM); in [10] it was more than 100 µg/mL; in [11], more than 100 µg/mL; in series [12], 100 µg/mL (≈ 192 µM); in [13] it was 100 µg/mL (≈ 192 µM). Also, the MIC in series [14] was more than 100 µg/mL; in [15], 100 µg/mL (≈ 192 µM). Moreover, the hemolysis at 1 h, 100 µM in [9] was determined as 7.42%.
